For assay [1], the system named is TGF-beta receptor type-1 (Homo sapiens), P36897 [T204D]. The experiment in a line: Inhibition of recombinant human N-terminal GST-tagged TGFBR1 T204D mutant (200 to 501 residues) expressed in baculovirus infected Sf21 cells assessed as remaining activity at 1 uM using crosstide peptide as substrate incubated for 30 mins in presence of [gamma-33P]ATP by filter binding method relative to control.

For assay [2], the target named is Casein kinase I isoform gamma-2 (Homo sapiens) (UniProt P78368). In words: Inhibition of recombinant human N-terminal GST-tagged CK1g2 (1 to 415 residues) expressed in Escherichia coli assessed as remaining activity at 1 uM using RRKDLHDDEEDEAMSITA as substrate incubated for 30 mins in presence of [gamma-33P]ATP by filter binding method relative to control.
Sequence of Casein kinase I isoform gamma-2 (Homo sapiens) (P78368 whole entry, looked up, the tested form may be a part, canonical isoform): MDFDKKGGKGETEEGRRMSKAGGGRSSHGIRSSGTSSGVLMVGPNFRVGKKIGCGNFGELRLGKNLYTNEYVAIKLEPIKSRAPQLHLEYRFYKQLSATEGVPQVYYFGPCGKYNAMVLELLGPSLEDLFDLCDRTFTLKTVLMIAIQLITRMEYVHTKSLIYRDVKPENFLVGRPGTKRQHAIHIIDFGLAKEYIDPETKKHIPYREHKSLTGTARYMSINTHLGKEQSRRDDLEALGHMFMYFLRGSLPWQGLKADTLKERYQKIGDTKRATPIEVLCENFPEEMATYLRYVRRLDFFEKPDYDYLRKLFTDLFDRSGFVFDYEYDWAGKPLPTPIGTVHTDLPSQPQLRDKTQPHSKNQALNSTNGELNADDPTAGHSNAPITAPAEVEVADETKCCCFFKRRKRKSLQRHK
The target in assay [3] is SRSF protein kinase 1 (Homo sapiens) (UniProt Q96SB4). In words: Inhibition of recombinant human N-terminal GST-tagged SRPK1 (2 to 654 residues) expressed in Escherichia coli assessed as remaining activity at 1 uM using RSRSRSRSRSRSRSR as substrate incubated for 30 mins in presence of [gamma-33P]ATP by filter binding method relative to control.
Sequence of SRSF protein kinase 1 (Homo sapiens) (Q96SB4 whole entry, the tested form may be a part): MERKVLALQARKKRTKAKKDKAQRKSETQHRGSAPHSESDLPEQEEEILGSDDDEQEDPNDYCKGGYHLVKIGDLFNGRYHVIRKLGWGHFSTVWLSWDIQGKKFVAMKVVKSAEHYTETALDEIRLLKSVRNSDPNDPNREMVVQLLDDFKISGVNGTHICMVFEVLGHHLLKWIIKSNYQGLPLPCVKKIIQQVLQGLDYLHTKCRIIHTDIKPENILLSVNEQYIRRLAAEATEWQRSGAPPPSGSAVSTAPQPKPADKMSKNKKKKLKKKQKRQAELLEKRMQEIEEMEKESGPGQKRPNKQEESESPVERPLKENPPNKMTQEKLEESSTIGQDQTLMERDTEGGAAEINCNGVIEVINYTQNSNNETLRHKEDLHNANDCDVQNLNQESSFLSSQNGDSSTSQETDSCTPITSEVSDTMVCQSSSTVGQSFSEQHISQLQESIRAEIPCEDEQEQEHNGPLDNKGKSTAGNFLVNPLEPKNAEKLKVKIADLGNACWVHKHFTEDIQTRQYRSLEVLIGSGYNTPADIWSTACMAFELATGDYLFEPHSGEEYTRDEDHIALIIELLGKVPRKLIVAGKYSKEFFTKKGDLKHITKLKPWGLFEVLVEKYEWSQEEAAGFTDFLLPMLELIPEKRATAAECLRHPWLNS
For assay [4], the target named is MAP/microtubule affinity-regulating kinase 3 (Homo sapiens) (UniProt P27448). In words: Inhibition of recombinant human N-terminal His6-tagged MARK3 (2 to 729 residues) expressed in baculovirus infected Sf21 cells assessed as remaining activity at 1 uM using CHKtide as substrate incubated for 30 mins in presence of [gamma-33P]ATP by filter binding method relative to control.

The target in assay [5] is Maternal embryonic leucine zipper kinase (Homo sapiens) (UniProt Q14680). The experiment in a line: Inhibition of recombinant human N-terminal GST/C-terminal His6-tagged MELK (2 to 651 residues) expressed in Escherichia coli assessed as remaining activity at 1 uM using KKLNRTLSFAEPG as substrate incubated for 30 mins in presence of [gamma-33P]ATP by filter binding method relative to control.

The target in assay [6] is Casein kinase I isoform delta (Homo sapiens) (UniProt P48730). The experiment in a line: Inhibition of recombinant human N-terminal GST-tagged CK1delta (1 to 415 residues) expressed in Escherichia coli assessed as remaining activity at 1 uM using RRKDLHDDEEDEAMSITA as substrate incubated for 30 mins in presence of [gamma-33P]ATP by filter binding method relative to control.

Assay [7] deals with Angiopoietin-1 receptor (Homo sapiens) (UniProt Q02763). The experiment in a line: Inhibition of recombinant human N-terminal His6-tagged TIE2 (771 to 1124 residues) expressed in baculovirus infected Sf21 cells assessed as remaining activity at 1 uM using Poly(Glu,Tyr) as substrate incubated for 30 mins in presence of [gamma-33P]ATP by filter binding method relative to control.

Assay [8] deals with Tyrosine-protein kinase Yes (Homo sapiens) (UniProt P07947). In words: Inhibition of human YES at 1 uM using polyEY as substrate in presence of 33P-ATP by ProQinase assay.
Sequence of Tyrosine-protein kinase Yes (Homo sapiens) (P07947 2-543 limits assumed): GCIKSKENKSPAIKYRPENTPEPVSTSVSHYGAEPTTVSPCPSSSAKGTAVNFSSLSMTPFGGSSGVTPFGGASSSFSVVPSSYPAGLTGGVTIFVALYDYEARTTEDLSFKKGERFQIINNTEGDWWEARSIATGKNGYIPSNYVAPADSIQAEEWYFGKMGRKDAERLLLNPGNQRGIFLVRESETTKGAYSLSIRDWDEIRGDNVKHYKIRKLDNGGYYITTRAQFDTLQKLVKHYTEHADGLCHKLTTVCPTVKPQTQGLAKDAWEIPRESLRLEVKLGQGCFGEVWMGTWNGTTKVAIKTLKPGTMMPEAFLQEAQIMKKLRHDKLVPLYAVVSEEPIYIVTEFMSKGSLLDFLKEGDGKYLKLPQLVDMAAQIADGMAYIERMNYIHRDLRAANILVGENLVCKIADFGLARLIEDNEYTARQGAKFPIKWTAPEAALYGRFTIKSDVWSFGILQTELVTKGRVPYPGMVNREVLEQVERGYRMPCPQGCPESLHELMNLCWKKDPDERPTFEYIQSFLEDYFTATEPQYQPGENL
For assay [9], the target named is Calcium/calmodulin-dependent protein kinase kinase 2 (Homo sapiens) (UniProt Q96RR4). In words: Inhibition of human CAMKK2 at 1 uM using RBER-GSK3 as substrate in presence of 33P-ATP by ProQinase assay.
The target in assay [10] is cGMP-dependent protein kinase 1 (Homo sapiens) (UniProt Q13976). In words: Inhibition of human PRKG1 at 1 uM using 3xChocktide-PKC as substrate in presence of 33P-ATP by ProQinase assay.
Sequence of cGMP-dependent protein kinase 1 (Homo sapiens) (Q13976 whole entry): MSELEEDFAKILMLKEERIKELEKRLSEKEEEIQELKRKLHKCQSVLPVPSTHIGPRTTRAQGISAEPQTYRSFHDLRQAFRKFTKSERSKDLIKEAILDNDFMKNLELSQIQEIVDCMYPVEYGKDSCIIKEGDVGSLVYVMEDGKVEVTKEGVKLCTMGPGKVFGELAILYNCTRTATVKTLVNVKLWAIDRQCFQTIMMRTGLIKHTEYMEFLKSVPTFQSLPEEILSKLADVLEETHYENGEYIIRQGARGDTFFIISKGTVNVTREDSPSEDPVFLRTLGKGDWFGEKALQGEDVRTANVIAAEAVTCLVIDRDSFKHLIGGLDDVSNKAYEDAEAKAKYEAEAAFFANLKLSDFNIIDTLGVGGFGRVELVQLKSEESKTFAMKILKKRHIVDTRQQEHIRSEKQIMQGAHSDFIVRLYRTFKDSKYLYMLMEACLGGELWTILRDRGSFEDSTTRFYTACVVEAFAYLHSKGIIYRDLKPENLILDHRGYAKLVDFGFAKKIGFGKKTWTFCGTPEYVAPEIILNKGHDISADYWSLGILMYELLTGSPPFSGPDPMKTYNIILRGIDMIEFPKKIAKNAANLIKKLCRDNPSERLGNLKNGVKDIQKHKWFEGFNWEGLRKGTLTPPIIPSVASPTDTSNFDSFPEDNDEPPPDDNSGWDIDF
Assay [11] addresses Ribosomal protein S6 kinase alpha-3 (Homo sapiens) (UniProt P51812). In words: Inhibition of human RPS6KA3 at 1 uM using bio-4xCHKT as substrate in presence of 33P-ATP by ProQinase assay.
Assay [12] concerns the target Serine/threonine-protein kinase D1 (Homo sapiens) (UniProt Q15139). In words: Inhibition of human PKCmu at 1 uM using RBER-CHKtide as substrate in presence of 33P-ATP by ProQinase assay.
Assay [13] concerns the target Eukaryotic translation initiation factor 2-alpha kinase 3 (Homo sapiens) (UniProt Q9NZJ5). The experiment in a line: Inhibition of human EIF2AK3 at 1 uM using casein as substrate in presence of 33P-ATP by ProQinase assay.
Assay [14] deals with Protein kinase C alpha type (Homo sapiens) (UniProt P17252). The experiment in a line: Inhibition of human PKCalpha at 1 uM using 3xChocktide-PKC as substrate in presence of 33P-ATP by ProQinase assay.
Assay [15] has as its target Serine/threonine-protein kinase 4 (Homo sapiens) (UniProt Q13043). In words: Inhibition of human MST1 at 1 uM using RB-CTF as substrate in presence of 33P-ATP by ProQinase assay.
The target of assay [16] is Dual specificity tyrosine-phosphorylation-regulated kinase 3 (Homo sapiens) (UniProt O43781). In words: Inhibition of human DYRK3 at 1 uM using RBER-IRStide as substrate in presence of 33P-ATP by ProQinase assay.
For assay [17], the target named is Dual specificity protein kinase CLK1 (Homo sapiens) (UniProt P49759). In words: Inhibition of human CLK1 at 1 uM using autophos as substrate in presence of 33P-ATP by ProQinase assay.
Sequence of Dual specificity protein kinase CLK1 (Homo sapiens) (P49759 whole entry, looked up): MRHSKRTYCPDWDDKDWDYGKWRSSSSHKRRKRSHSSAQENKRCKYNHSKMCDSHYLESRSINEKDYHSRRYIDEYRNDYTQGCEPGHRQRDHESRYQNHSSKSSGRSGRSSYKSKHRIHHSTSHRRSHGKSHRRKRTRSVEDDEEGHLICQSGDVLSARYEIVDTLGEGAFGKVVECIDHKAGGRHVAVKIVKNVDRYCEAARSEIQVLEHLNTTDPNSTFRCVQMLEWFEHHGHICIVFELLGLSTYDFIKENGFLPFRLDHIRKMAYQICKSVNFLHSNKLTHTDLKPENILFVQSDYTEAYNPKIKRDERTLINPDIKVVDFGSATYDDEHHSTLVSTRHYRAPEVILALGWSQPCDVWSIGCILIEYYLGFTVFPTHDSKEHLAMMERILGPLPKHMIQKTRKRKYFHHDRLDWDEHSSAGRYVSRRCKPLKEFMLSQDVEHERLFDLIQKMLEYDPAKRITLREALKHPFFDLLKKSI
Assay [18] has as its target Serine/threonine-protein kinase TAO2 (Homo sapiens) (UniProt Q9UL54). In words: Inhibition of human TAOK2 at 1 uM using casein as substrate in presence of 33P-ATP by ProQinase assay.
In assay [19] the target is G protein-coupled receptor kinase 3 (Homo sapiens) (UniProt P35626). The experiment in a line: Inhibition of human GRK3 at 1 uM using casein as substrate in presence of 33P-ATP by ProQinase assay.
Sequence of G protein-coupled receptor kinase 3 (Homo sapiens) (P35626 whole entry): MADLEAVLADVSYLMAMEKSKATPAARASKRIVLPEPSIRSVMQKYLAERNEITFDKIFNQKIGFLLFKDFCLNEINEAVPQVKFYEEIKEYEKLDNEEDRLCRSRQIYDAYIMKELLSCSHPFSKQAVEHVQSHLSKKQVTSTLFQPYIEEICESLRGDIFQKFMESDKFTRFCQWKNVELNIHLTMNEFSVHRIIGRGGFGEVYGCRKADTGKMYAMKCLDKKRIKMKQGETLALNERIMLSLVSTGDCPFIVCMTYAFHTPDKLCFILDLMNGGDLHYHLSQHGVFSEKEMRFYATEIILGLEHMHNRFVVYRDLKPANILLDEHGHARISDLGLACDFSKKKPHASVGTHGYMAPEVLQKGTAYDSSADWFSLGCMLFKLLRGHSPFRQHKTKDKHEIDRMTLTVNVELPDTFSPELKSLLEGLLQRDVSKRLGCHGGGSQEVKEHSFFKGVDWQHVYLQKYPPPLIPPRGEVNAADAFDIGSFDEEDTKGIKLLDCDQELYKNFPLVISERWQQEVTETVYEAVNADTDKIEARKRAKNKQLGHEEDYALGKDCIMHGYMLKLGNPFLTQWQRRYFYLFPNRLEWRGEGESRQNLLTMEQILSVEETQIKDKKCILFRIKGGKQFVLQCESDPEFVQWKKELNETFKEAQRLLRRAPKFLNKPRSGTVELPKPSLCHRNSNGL
Assay [20] concerns the target MAP kinase-activated protein kinase 2 (Homo sapiens) (UniProt P49137). In words: Inhibition of human MAPKAPK2 at 1 uM using RBER-CHKtide as substrate in presence of 33P-ATP by ProQinase assay.
For assay [21], the target named is Phosphatidylinositol 4,5-bisphosphate 3-kinase catalytic subunit delta isoform (Homo sapiens) (UniProt O00329). The experiment in a line: Inhibition of p100delta (unknown origin) at 1 uM.
Assay [22] deals with Phosphatidylinositol 4,5-bisphosphate 3-kinase catalytic subunit gamma isoform (Homo sapiens, UniProt P48736). The experiment in a line: Inhibition of PI3Kgamma (unknown origin) using PtdIns(4,5)P2 as substrate preincubated for 20 mins followed by substrate addition and measured after 80 mins by Kinase-Glo assay. Background: Kinase-Glo measures the ATP left after a reaction by luminescence.

Assay [23] concerns the target Phosphatidylinositol 4-kinase type 2-beta (Homo sapiens, UniProt Q8TCG2). The experiment in a line: Inhibition of human PI4K2B using PI/PS as substrate by ADP-Glo assay. On the technique in general: ADP-Glo first removes unused ATP, then detects ADP through luciferase.
The test system of the next assay is U2OS. The experiment in a line: Inhibition of PI3K in human U2OS cells expressing FLAG-tagged SGK3 assessed as reduction in AKT phosphorylation at T308 residues at 0.01 to 1 uM 1 hr by immunoblot analysis. The format is cell-based. The note with it: dose 0.01-1 µM. The method in brief: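 Flp-In T-REx U2OS cells were grown in McCoy medium with 10% FBS. Expression of C-terminally FLAG-tagged full-length SGK3 was induced with 0.01 mg/ml doxycycline for 24 h. Cells were treated with inhibitor for 1 h and lysed in phosphatase-inhibitor buffer. Lysates were cleared at 16000 g for 10 min at 4°C, protein was measured by Bradford, and phosphorylation was read by immunoblot with ECL detection.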
A general note: In western blotting, separated proteins are transferred to a membrane and probed.

SMILES strings stand for the structures. Active and inactive are the calls of the source. No cut-off for these calls is given here.

Sequence of Ribosomal protein S6 kinase alpha-3 (Homo sapiens) (P51812 whole entry): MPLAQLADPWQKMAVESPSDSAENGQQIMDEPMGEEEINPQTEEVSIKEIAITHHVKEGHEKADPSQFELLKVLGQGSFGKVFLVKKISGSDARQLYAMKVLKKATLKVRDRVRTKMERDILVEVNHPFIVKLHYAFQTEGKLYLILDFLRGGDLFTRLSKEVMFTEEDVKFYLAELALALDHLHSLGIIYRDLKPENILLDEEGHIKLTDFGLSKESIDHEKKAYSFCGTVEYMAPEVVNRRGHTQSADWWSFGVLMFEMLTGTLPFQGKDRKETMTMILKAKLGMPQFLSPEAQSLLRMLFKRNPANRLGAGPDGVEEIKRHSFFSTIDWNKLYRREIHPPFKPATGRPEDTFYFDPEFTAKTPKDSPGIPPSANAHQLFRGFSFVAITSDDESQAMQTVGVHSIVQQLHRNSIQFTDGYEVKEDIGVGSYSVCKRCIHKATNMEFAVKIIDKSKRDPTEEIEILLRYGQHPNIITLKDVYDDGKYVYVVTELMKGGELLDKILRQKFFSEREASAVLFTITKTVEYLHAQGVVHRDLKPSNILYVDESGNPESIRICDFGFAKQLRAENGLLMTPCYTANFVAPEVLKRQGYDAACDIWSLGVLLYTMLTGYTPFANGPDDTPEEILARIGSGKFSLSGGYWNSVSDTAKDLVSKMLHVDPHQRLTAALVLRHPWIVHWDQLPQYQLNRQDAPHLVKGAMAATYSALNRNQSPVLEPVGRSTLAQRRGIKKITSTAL
Sequence of Phosphatidylinositol 4-kinase type 2-beta (Q8TCG2 whole entry): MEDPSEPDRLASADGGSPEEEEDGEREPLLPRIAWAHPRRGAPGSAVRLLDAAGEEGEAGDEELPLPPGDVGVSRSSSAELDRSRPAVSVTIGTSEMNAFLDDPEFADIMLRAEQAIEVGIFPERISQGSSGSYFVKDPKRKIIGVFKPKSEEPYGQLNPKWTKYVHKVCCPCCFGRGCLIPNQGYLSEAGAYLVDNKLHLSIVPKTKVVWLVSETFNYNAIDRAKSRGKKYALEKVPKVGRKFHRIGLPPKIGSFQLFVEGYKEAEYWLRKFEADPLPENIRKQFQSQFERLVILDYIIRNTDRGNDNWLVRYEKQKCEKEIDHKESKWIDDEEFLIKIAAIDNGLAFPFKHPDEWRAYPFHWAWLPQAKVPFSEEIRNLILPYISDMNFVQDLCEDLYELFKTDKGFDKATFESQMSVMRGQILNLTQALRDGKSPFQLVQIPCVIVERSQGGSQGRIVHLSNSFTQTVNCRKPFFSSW

The IC50 is the midpoint of a concentration-inhibition curve. Turning to `CC(C)(O)CNc1ncc(-c2ccnc(Nc3ccnc(Cl)c3)n2)c(CC2CC2)n1`, the Activity in [1] worked out at 123%; in [2], 122%; in assay [3], 111%; in assay [4], 109%; in assay [5] it was 108%; in [6], 105%. In addition, the Activity in [7] is 93%. The inhibition entry in [8], in assay [9], in assay [10], in [11], in assay [12] and in assay [13] was “inactive” each time. The inhibition entry in [14], in [15], in [16], in assay [17], in assay [18] and in [19] was “inactive” in each case. For the same molecule, the inhibition entry (in assay [20]; in [21]; in the assay on U2OS) was “inactive” throughout. Besides, the concentration for half-maximal inhibition (IC50) in assay [22] is 2680 nM; in assay [23], greater than 10000 nM.

The values above are taken from ChEMBL document CHEMBL5705899 (Biochem J, 2014).
